Laboratory results from ChEMBL document CHEMBL2380280, “Xanthates and trithiocarbonates strongly inhibit carbonic anhydrases and show antiglaucoma effects in vivo” (J Med Chem, 2013).
Each block holds one molecule with its values, some of them ahead of it. Calls of active or inactive are those of the source. The calls are words filed in the database; no cut-off is given here.

Legend:
Carbonic anhydrase 2 = Carbonic anhydrase 2 (Homo sapiens, UniProt P00918); test: Inhibition of recombinant human CA2 cytosolic isoform preincubated for 15 mins by stopped-flow CO2 hydration assay
Carbonic anhydrase 1 = Carbonic anhydrase 1 (Homo sapiens, UniProt P00915); test: Inhibition of recombinant human CA1 cytosolic isoform preincubated for 15 mins by stopped-flow CO2 hydration assay
Carbonic anhydrase 9 = Carbonic anhydrase 9 (Homo sapiens, UniProt Q16790); test: Inhibition of recombinant human CA9 transmembrane isoform preincubated for 15 mins by stopped-flow CO2 hydration assay
Carbonic anhydrase 12 = Carbonic anhydrase 12 (Homo sapiens, UniProt O43570); test: Inhibition of recombinant human CA12 transmembrane isoform preincubated for 15 mins by stopped-flow CO2 hydration assay
Oryctolagus cuniculus [1] = test: Antiglaucoma activity in hypertensive New Zealand albino rabbit model assessed as decrease in carbomer-induced intraocular pressure at 2% administered to eye measured up to 200 to 250 mins by tanometric analysis; type: functional, organism-based
Outline: (§1)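 Adult male New Zealand albino rabbits, 2−2.5 kg. Glaucoma induced by bilateral anterior-chamber injection of 0.1 mL 0.25% carbomer under im tiletamine/zolazepam plus xilazine anaesthesia. Once IOP was stably raised, drug was instilled into one eye and vehicle into the contralateral eye, three animals per drug. IOP was read by Tono-Pen tonometer after oxybuprocaine drops, before dosing and at 30, 60, 90, 120, 240 and 300 min.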

Oryctolagus cuniculus [2] = test: Antiglaucoma activity in hypertensive New Zealand albino rabbit model assessed as decrease in carbomer-induced intraocular pressure at 2% administered to eye after 50 to 100 mins by tanometric analysis (reference value: 35 to 40 mmHg); type: functional; outline: as §1
Oryctolagus cuniculus [3] = test: Antiglaucoma activity in normotensive New Zealand rabbit model assessed as decrease in intraocular pressure at 2% administered to eye vitreous by tanometric analysis; type: functional
Oryctolagus cuniculus [4] = test: Antiglaucoma activity in hypertensive New Zealand albino rabbit model assessed as decrease in carbomer-induced intraocular pressure at 2% administered to eye after 150 mins by tanometric analysis; type: functional, organism-based; outline: as §1
Oryctolagus cuniculus [5] = test: Antiglaucoma activity in normotensive New Zealand rabbit model assessed as decrease in intraocular pressure administered to eye vitreous by tanometric analysis; type: functional, organism-based
Oryctolagus cuniculus [6] = test: Antiglaucoma activity in hypertensive New Zealand albino rabbit model assessed as decrease in carbomer-induced intraocular pressure at 2% administered to eye after 100 mins by tanometric analysis (reference value: 35 to 40 mmHg); type: functional; outline: as §1
Oryctolagus cuniculus [7] = test: Antiglaucoma activity in hypertensive New Zealand albino rabbit model assessed as decrease in carbomer-induced intraocular pressure at 2% administered to eye after > 250 mins by tanometric analysis; type: functional, organism-based; outline: as §1

Carbonic anhydrase 1, sequence (P00915 whole entry, canonical isoform): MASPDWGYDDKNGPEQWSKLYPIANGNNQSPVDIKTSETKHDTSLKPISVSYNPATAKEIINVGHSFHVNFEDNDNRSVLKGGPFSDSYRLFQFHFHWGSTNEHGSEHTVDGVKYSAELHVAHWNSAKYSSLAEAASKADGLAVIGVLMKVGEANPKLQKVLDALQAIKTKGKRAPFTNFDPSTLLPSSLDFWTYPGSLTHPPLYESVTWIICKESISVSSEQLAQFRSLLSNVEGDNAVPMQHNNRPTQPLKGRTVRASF
Carbonic anhydrase 12, sequence (O43570 whole entry, canonical isoform): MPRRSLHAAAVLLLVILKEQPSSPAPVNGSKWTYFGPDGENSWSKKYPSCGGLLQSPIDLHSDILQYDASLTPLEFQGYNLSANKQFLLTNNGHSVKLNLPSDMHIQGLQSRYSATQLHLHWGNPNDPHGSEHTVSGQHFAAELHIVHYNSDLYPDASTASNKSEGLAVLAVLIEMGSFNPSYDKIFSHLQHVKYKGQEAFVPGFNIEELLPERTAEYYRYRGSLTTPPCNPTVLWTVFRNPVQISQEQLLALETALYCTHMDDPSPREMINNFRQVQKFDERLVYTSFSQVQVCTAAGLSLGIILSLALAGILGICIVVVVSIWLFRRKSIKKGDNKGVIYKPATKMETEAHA

Ki (Carbonic anhydrase 2): 366 nM
Ki (Carbonic anhydrase 1): 532 nM
Ki (Carbonic anhydrase 9): 47.2 nM
Ki (Carbonic anhydrase 12): 74.7 nM
SMILES: S=C(S)OC1CCCC1

Ki (Carbonic anhydrase 9): 322 nM
SMILES: CC(C)CCOC(=S)S

SMILES: CCOC(=S)S
Ki (Carbonic anhydrase 9): 566 nM

Ki (Carbonic anhydrase 9): 760 nM
SMILES: CN(C)CCOC(=S)S

Ki (Carbonic anhydrase 9): 78.8 nM
SMILES: S=C(S)OC1CCCCC1

Ki (Carbonic anhydrase 2): 6.6 nM
Ki (Carbonic anhydrase 1): 63.4 nM
Ki (Carbonic anhydrase 9): 643 nM
Ki (Carbonic anhydrase 12): 835 nM
SMILES: S=C(S)OC1CC2CC1C1CCCC21 (centres undefined)

Ki (Carbonic anhydrase 9): 7.8 nM
SMILES: S=C(S)SCc1ccccc1

Ki (Carbonic anhydrase 9): 631 nM
SMILES: COC(=S)S

Ki (Carbonic anhydrase 9): 776 nM
SMILES: S=C(S)OCC12CC3CC(CC(C3)C1)C2

Ki (Carbonic anhydrase 9): 4.3 nM
SMILES: S=C([S-])OCCc1ccccn1.[K+]
Activity (Oryctolagus cuniculus [1]): Active
Activity (Oryctolagus cuniculus [2]): 4 mmHg
Activity (Oryctolagus cuniculus [3]): 1 mmHg

SMILES: CCN[C@H]1C[C@H](C)S(=O)(=O)c2sc(S(N)(=O)=O)cc21
Activity (Oryctolagus cuniculus [4]): inactive
Activity (Oryctolagus cuniculus [5]): inactive

Ki (Carbonic anhydrase 9): 622 nM
SMILES: CC(C)(C)OC(=O)NCCCCOC(=S)[S-].[K+]
Activity (Oryctolagus cuniculus [1]): Active
Activity (Oryctolagus cuniculus [2]): 4 mmHg
Activity (Oryctolagus cuniculus [3]): 1 mmHg

SMILES: CC(C)OC(=S)S
Ki (Carbonic anhydrase 9): 531 nM

Ki (Carbonic anhydrase 9): 831 nM
SMILES: CN(C)CCOCCOC(=S)[S-].[K+]
Activity (Oryctolagus cuniculus [1]): Active
Activity (Oryctolagus cuniculus [2]): 4 mmHg
Activity (Oryctolagus cuniculus [3]): 1 mmHg

Ki (Carbonic anhydrase 9): 8.1 nM
SMILES: S=C(S)OCc1ccccc1

Ki (Carbonic anhydrase 9): 678 nM
SMILES: N#CNC(=S)S

Ki (Carbonic anhydrase 9): 72.1 nM
SMILES: CCCCCCCCOC(=S)S

Ki (Carbonic anhydrase 9): 403 nM
SMILES: CCCCCOC(=S)S

Ki (Carbonic anhydrase 9): 779 nM
SMILES: S=C([S-])OCCC12CC3CC(CC(C3)C1)C2.[K+]
Activity (Oryctolagus cuniculus [1]): Active
Activity (Oryctolagus cuniculus [2]): 4 mmHg
Activity (Oryctolagus cuniculus [3]): 1 mmHg

Ki (Carbonic anhydrase 9): 765 nM
SMILES: CC(C)(C)OC(=O)NCCCCCCOC(=S)S

Ki (Carbonic anhydrase 9): 58 nM
SMILES: S=C([S-])OCC(c1ccccc1)c1ccccc1.[K+]
Activity (Oryctolagus cuniculus [6]): 12 mmHg
Activity (Oryctolagus cuniculus [1]): Active
Activity (Oryctolagus cuniculus [7]): Active
Activity (Oryctolagus cuniculus [3]): 1 mmHg
